Results from ChEMBL document CHEMBL1143557, “Discovery of a fluoroindolo[2,3-a]carbazole clinical candidate with broad spectrum antitumor activity in preclinical tumor models superior to the marketed oncology drug, CPT-11” (J Med Chem, 2005).

What was measured:
HT-29 [1] = experiment: In vivo antitumor activity against HT-29 human colon carcinoma xenograft model when administered iv, (1:1:8 cremophor: ethanol: water vehicle) expressed as optimal effect in LCK; assay type: functional
P388 [2] = experiment: Ratio of IC50 of P388 cells to that of CPT45 cells; assay type: functional, Mus musculus
P388 [3] = experiment: Cytotoxic concentration against murine leukemia P388 cells; assay type: functional, cell-based, Mus musculus
HT-29 [4] = experiment: Antitumor activity against HT-29 human colon carcinoma xenograft model; Activity expressed as no. of cures by total (8); assay type: functional
DNA topoisomerase 1 = target: T1, DNA topoisomerase 1 (Homo sapiens, UniProt P11387); experiment: Topoisomerase I activity for single-strand breaks in the DNA substrate
T1 sequence (P11387 whole entry): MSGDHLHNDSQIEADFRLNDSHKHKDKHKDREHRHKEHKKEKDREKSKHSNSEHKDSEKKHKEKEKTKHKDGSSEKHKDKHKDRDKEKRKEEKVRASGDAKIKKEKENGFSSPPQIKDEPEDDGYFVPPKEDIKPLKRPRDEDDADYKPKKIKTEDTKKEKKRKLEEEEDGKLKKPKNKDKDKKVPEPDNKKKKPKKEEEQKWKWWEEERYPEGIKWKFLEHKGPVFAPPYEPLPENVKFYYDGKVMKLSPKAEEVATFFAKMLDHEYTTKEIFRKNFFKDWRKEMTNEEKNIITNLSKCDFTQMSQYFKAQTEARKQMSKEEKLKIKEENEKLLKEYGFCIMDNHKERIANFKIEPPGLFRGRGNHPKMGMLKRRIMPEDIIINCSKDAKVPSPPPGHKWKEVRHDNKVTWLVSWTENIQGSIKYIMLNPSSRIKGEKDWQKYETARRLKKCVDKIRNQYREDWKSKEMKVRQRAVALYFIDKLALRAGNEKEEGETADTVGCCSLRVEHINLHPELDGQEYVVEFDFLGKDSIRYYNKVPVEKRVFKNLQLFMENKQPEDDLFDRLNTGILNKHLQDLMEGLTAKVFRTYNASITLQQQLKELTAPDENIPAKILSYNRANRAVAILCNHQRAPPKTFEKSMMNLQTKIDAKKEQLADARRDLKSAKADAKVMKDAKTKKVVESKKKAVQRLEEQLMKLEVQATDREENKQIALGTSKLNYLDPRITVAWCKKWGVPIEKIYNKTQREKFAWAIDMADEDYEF
Summary of the method: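 Topo I-mediated DNA cleavage assay using covalently closed, supercoiled phage PM2 DNA as substrate; read-out is induction of single-strand breaks.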

HT-29 [5] = experiment: Optimal dose required for antitumor activity against HT-29 human colon carcinoma xenograft model when administered twice a day iv dosing every other day for five doses (2q2dx5,iv); assay type: functional
HT-29 [6] = experiment: Optimal dose required for antitumor activity against HT-29 human colon carcinoma xenograft model when administered once a day iv dosing every other day for five doses (q2dx5,iv); assay type: functional
HT-29 [7] = experiment: Optimal dose required for antitumor activity against HT-29 human colon carcinoma xenograft model when administered once a day iv dosing every other day for five doses (q2dx5,iv); MTD=30 mg.kg/inj; assay type: functional

| Structure (SMILES) | Activity (HT-29 [1]) | Ratio (P388 [2]) | IC50 (P388 [3]; Mus musculus, P388) [µM] | No. of cures (HT-29 [4]) | EC50 (DNA topoisomerase 1) [µM] | Optimal dose (HT-29 [5]) [mg.kg/inj] | Optimal dose (HT-29 [6]) [mg.kg/inj] | Optimal dose (HT-29 [7]) [mg.kg/inj] | IC50 (P388 [3]; p388) [µM] |
| --- | --- | --- | --- | --- | --- | --- | --- | --- | --- |
| O=C1NC(=O)c2c1c1c3cc(F)c(F)cc3sc1c1c2c2cc(F)c(F)cc2n1C1OC(CO)C(F)C(O)C1O (centres undefined) | >2.3 | >1658 | 0.003 | 2 | 0.04 | 11 |  |  |  |
| O=C1NC(=O)c2c1c1c3cc(F)ccc3[nH]c1c1c2c2cc(F)ccc2n1C1OC(COF)C(F)C(O)C1O (centres undefined) | 1.6 | 450 | 0.004 | 0 | 0.41 |  | 13 |  |  |
| NCC1OC(n2c3ccc(F)cc3c3c4c(c5c6cc(F)ccc6[nH]c5c32)C(=O)NC4=O)C(O)C(O)C1F (centres undefined) |  | 37 | 0.014 |  | 0.07 |  |  |  |  |
| O=C1NC(=O)c2c1c1c3cc(F)c(F)cc3sc1c1c2c2cc(F)c(F)cc2n1C1OC(CF)C(O)C(O)C1O (centres undefined) |  | 119 | 0.052 |  | 1.5 |  |  |  |  |
| O=C1NC(=O)c2c1c1c3cc(F)ccc3sc1c1c2c2cc(F)ccc2n1C1OC(CF)C(O)C(O)C1O (centres undefined) |  | 110 | 0.016 |  | 0.42 |  |  |  |  |
| NCC1OC(n2c3cc(F)c(F)cc3c3c4c(c5c6cc(F)c(F)cc6[nH]c5c32)C(=O)NC4=O)C(O)C(O)C1(F)F (centres undefined) |  | 16 | 0.06 |  | 0.05 |  |  |  |  |
| O=C1NC(=O)c2c1c1c3cc(F)ccc3[nH]c1c1c2c2cc(F)ccc2n1C1OC(CO)C(F)(F)C(O)C1O (centres undefined) |  | 380 | 0.003 |  | 0.08 |  |  |  |  |
| O=C1NC(=O)c2c1c1c3cc(F)ccc3[nH]c1c1c2c2cc(F)ccc2n1C1OC(CO)C(F)C(O)C1O (centres undefined) | 3.1 | 380 | 0.002 | 2 | 0.11 |  |  | 20 |  |
| O=C1NC(=O)c2c1c1c3cc(F)c(F)cc3[nH]c1c1c2c2cc(F)c(F)cc2n1C1OC(CO)C(F)C(O)C1O (centres undefined) |  | 500 | 0.004 |  | 0.75 |  |  |  |  |
| O=C1NC(=O)c2c1c1c3cc(F)c(F)cc3sc1c1c2c2cc(F)c(F)cc2n1C1OC(CO)C(F)(F)C(O)C1O (centres undefined) |  | 580 | 0.0004 |  | 0.5 |  |  |  |  |
| O=C1NC(=O)c2c1c1c3ccc(F)cc3[nH]c1c1c2c2ccc(F)cc2n1C1OC(CO)C(F)C(O)C1O (centres undefined) |  | 59 | 0.003 |  | 0.2 |  |  |  |  |
| O=C1NC(=O)c2c1c1c3cc(F)c(F)cc3[nH]c1c1c2c2cc(F)c(F)cc2n1C1OC(CF)C(O)C(O)C1O (centres undefined) |  | 52 | 0.034 |  | 3 |  |  |  |  |
| O=C1NC(=O)c2c1c1c3cc(F)ccc3[nH]c1c1c2c2cc(F)ccc2n1C1OC(CF)C(O)C(O)C1O (stereo in doubt; 6) |  | 98 |  |  | 0.48 |  |  |  | 0.05 |
| O=C1NC(=O)c2c1c1c3cc(F)ccc3[nH]c1c1c2c2cc(F)ccc2n1C1OC(CO)C(O)C(O)C1O (centres undefined) |  | 183 | 0.018 |  | 0.24 |  |  |  |  |
| O=C1NC(=O)c2c1c1c3cc(F)ccc3[nH]c1c1c2c2cc(F)ccc2n1C1OC(CF)C(O)C(O)C1O (stereo in doubt; 10) |  | 110 |  |  | 4.4 |  |  |  | 0.012 |
